Drawing on ChEMBL document CHEMBL4431354, “Piperazic acid derivatives inhibit Gli1 in Hedgehog signaling pathway” (Bioorg Med Chem Lett, 2016), this text covers inhibition and Activity for eight compounds.

Data set [1] concerns the target T1, Zinc finger protein GLI1 (Homo sapiens) (UniProt P08151).
T1 sequence (whole entry): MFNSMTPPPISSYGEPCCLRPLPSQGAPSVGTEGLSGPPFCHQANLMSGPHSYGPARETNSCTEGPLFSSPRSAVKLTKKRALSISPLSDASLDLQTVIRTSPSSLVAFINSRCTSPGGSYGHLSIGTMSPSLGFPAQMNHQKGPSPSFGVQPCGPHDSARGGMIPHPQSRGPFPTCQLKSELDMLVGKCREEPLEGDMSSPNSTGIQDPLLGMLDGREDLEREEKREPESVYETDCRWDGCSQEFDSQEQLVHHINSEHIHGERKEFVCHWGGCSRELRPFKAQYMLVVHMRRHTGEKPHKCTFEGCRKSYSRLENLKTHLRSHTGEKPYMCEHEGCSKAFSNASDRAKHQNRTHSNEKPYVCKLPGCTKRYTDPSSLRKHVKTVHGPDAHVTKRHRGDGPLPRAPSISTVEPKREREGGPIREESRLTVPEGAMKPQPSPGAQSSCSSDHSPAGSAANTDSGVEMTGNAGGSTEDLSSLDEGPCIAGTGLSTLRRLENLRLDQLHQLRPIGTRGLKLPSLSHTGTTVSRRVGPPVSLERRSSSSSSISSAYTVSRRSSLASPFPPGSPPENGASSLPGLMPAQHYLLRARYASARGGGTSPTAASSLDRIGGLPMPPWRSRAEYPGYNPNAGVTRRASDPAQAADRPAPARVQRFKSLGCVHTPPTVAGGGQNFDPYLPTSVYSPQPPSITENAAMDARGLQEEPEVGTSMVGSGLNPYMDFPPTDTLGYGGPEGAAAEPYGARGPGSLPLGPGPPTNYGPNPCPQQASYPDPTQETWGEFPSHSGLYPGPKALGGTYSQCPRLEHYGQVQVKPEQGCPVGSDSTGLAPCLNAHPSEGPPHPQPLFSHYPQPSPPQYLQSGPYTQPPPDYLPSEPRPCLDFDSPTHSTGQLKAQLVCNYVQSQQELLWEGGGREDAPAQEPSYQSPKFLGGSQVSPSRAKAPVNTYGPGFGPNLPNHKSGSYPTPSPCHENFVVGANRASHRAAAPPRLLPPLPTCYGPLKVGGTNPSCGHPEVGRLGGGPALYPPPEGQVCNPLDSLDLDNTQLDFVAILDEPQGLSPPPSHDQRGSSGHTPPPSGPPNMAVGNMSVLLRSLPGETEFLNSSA
Kind of data set: Inhibition of Shh-N-induced Gli1 (unknown origin) expressed in mouse Shh Light2 cells assessed as Gli1-mediated mediated transcription up to 50 uM incubated for 30 hrs by firefly luciferase assay. Format: cell-based. An outline of the steps: (§1)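 Shh-LIGHT2 cells (NIH-3T3 clone stably carrying Gli-dependent firefly and constitutive Renilla luciferase) treated 30 h with graded compound concentrations in Shh-N conditioned medium; firefly luminescence read as percent inhibition versus Shh-N-stimulated DMSO control. Cyclopamine 10 µM positive control. Three independent experiments in triplicate, mean ± SD.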

The target of data set [2] is T1, Zinc finger protein GLI1 (Homo sapiens). Put plainly: Inhibition of Gli1 (unknown origin) expression in mouse Shh Light2 cells at 1 to 100 uM by Western blot analysis. Format: cell-based. Put shortly:
(§2)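 Gli1 protein immunoblotted in Shh-N-stimulated Shh-LIGHT2 cells after treatment with varying doses or 100 µM compound; GAPDH loading control; Shh-N-stimulated DMSO-treated cells as control; cyclopamine 10 µM positive control.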

Data set [3] has the same target. Put plainly: Inhibition of Shh-N-induced Gli1 (unknown origin) expressed in mouse Shh Light2 cells assessed as Gli1-mediated mediated transcription at 50 uM incubated for 30 hrs by firefly luciferase assay. Format: cell-based. An outline of the steps:
as §1

Data set [4] shares this target. Put plainly: Inhibition of Gli1 (unknown origin) expression in mouse Shh Light2 cells at 100 uM by Western blot analysis. Format: cell-based. Put shortly:
as §2
For orientation: A western blot detects proteins with antibodies after separation by electrophoresis.

Data set [5] concerns Shh Light II. Put plainly: Effect on SHH expression in mouse Shh Light2 cells at 25 to 50 uM after 24 hrs by Western blot analysis. The data set is classed as functional, cell-based. An outline of the steps:
(§3)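 Shh-LIGHT2 cells treated 24 h, then SHH and SuFu protein levels assessed by western blotting.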

For data set [6], the system named is Shh Light II. Put plainly: Cytotoxicity against mouse Shh Light2 cells up to 150 uM after 40 hrs by MTT assay. The data set is classed as cell-based. An outline of the steps: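 MTT viability in Shh-LIGHT2 cells (NIH-3T3 clone with Gli-dependent firefly and constitutive Renilla luciferase reporters) after 40 h exposure to doses up to 150 μM, under the same conditions as the Hh reporter assay.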

Data set [7] has as its system Shh Light II. Put plainly: Effect on SuFu expression in mouse Shh Light2 cells at 25 to 50 uM after 24 hrs by Western blot analysis. The data set is classed as functional, cell-based. Put shortly: as §3
For data set [8], the system named is Shh Light II. Put plainly: Effect on Ptch1 expression in mouse Shh Light2 cells at 25 to 50 uM after 24 hrs by Western blot analysis. Format: functional, cell-based.
A further data set is filed under the species Mus musculus. Particulars: 0.5 to 50 uM.
Data set [9] has as its system Shh Light II. Kind of data set: Cell cycle arrest in mouse Shh Light2 cells assessed as accumulation at G0/G1 phase at 10 uM after 30 to 48 hrs by propidium iodide staining-based flow cytometry (reference value: 86.2%). Format: functional. In general terms: A flow cytometer gives signals particle by particle.
Data set [10] deals with Shh Light II. Kind of data set: Cell cycle arrest in mouse Shh Light2 cells assessed as accumulation at G2/M phase at 10 uM after 30 to 48 hrs by propidium iodide staining-based flow cytometry (reference value: 6.7%). The data set is classed as functional.
The test system of data set [11] is Shh Light II. Put plainly: Cell cycle arrest in mouse Shh Light2 cells assessed as accumulation at S phase at 10 uM after 30 to 48 hrs by propidium iodide staining-based flow cytometry (reference value: 3.6%). The data set is classed as functional.
Data set [12] has as its system Shh Light II. Kind of data set: Cell cycle arrest in mouse Shh Light2 cells assessed as accumulation at subG0 phase at 10 uM after 30 to 48 hrs by propidium iodide staining-based flow cytometry (reference value: 3.4%). Format: functional.
Data set [13] has as its system Shh Light II. Put plainly: Effect on Smo expression in mouse Shh Light2 cells at 75 to 100 uM after 24 hrs by Western blot analysis. Format: functional, cell-based.
The subject of data set [14] is Shh Light II. Kind of data set: Effect on Ptch1 expression in mouse Shh Light2 cells at 75 to 100 uM after 24 hrs by Western blot analysis. The data set is classed as functional, cell-based.
For data set [15], the system named is Shh Light II. Kind of data set: Effect on SuFu expression in mouse Shh Light2 cells at 75 to 100 uM after 24 hrs by Western blot analysis. The data set is classed as functional, cell-based.
The subject of data set [16] is Shh Light II. Kind of data set: Effect on SHH expression in mouse Shh Light2 cells at 75 to 100 uM after 24 hrs by Western blot analysis. Format: functional, cell-based.
The subject of data set [17] is Shh Light II. Put plainly: Cell cycle arrest in mouse Shh Light2 cells assessed as accumulation at G0/G1 phase at 30 uM after 30 to 48 hrs by propidium iodide staining-based flow cytometry (reference value: 86.2%). The data set is classed as functional.
In data set [18] the test system is Shh Light II. Put plainly: Cell cycle arrest in mouse Shh Light2 cells assessed as accumulation at G2/M phase at 30 uM after 30 to 48 hrs by propidium iodide staining-based flow cytometry (reference value: 6.7%). The data set is classed as functional.
Data set [19] has as its system Shh Light II. Put plainly: Cell cycle arrest in mouse Shh Light2 cells assessed as accumulation at S phase at 30 uM after 30 to 48 hrs by propidium iodide staining-based flow cytometry (reference value: 3.6%). Format: functional.
The subject of data set [20] is Shh Light II. Kind of data set: Cell cycle arrest in mouse Shh Light2 cells assessed as accumulation at subG0 phase at 30 uM after 30 to 48 hrs by propidium iodide staining-based flow cytometry (reference value: 3.4%). The data set is classed as functional.
The subject of data set [21] is Shh Light II. Kind of data set: Cell cycle arrest in mouse Shh Light2 cells assessed as accumulation at G0/G1 phase at 100 uM after 30 to 48 hrs by propidium iodide staining-based flow cytometry (reference value: 86.2%). The data set is classed as functional.
Data set [22] has as its system Shh Light II. Kind of data set: Cell cycle arrest in mouse Shh Light2 cells assessed as accumulation at G2/M phase at 100 uM after 30 to 48 hrs by propidium iodide staining-based flow cytometry (reference value: 6.7%). The data set is classed as functional.
The subject of data set [23] is Shh Light II. Kind of data set: Cell cycle arrest in mouse Shh Light2 cells assessed as accumulation at S phase at 100 uM after 30 to 48 hrs by propidium iodide staining-based flow cytometry (reference value: 3.6%). The data set is classed as functional.
Data set [24] relates to Shh Light II. Kind of data set: Cell cycle arrest in mouse Shh Light2 cells assessed as accumulation at subG0 phase at 100 uM after 30 to 48 hrs by propidium iodide staining-based flow cytometry (reference value: 3.4%). The data set is classed as functional.

What is called inhibition is how much of the control response was suppressed.

The source made the active and inactive calls. The rule behind the calls is not given here.

On to `O=C(O)C1CCCCN1` (configuration not stated), for which the inhibition result in [1] and in [2] was “inactive” in each case.

As to `O=C(O)C1CCCCNN1` (configuration not stated), the inhibition result in [3] and in data set [4] was “inactive” each time.

Take `CN(C)C(=O)C1CCCNN1` (configuration not stated): the result in the data set with Shh Light II [5], in the data set on Shh Light II [7] and in the data set on Shh Light II [8] was inactive. In addition, in the data set with Shh Light II [6], the Activity entry is “Non-Toxic”. In the data set filed under Mus musculus, the inhibition result is “inactive”.

On to `COC(=O)C1CCCNN1` (configuration not stated), for which the inhibition result in data set [3] and in [4] was “inactive” each time.

`CC1=C2C[C@H]3[C@@H](CC=C4C[C@@H](O)CC[C@@]43C)[C@@H]2CC[C@]12O[C@@H]1C[C@H](C)CN[C@H]1[C@H]2C` [CYCLOPAMINE]: the Activity came to 84.1% with Shh Light II [9], 7.7% with Shh Light II [10], 4.7% with Shh Light II [11] and 3.2% in the data set with Shh Light II [12].

Regarding `O=C(O)C1CCCNN1` (configuration not stated), the Activity result is reported as “Non-Toxic” in the data set on Shh Light II [6]; 82.9% in the data set on Shh Light II [17]; 7.8% in the data set on Shh Light II [18]; 4.4% in the data set with Shh Light II [19]; 4.7% in the data set with Shh Light II [20]; 81.3% in the data set with Shh Light II [21]. Further, the Activity came to 8.3% in the data set with Shh Light II [22], 4.9% in the data set on Shh Light II [23] and 5.2% with Shh Light II [24]. The result with Shh Light II [13], in the data set with Shh Light II [14], in the data set on Shh Light II [15] and in the data set on Shh Light II [16] was inactive. The inhibition in data set [3] is below 50%; in data set [2] it was “Dose-dependent effect”.

For `NC(=O)C1CCCNN1` (configuration not stated), the result in the data set with Shh Light II [5], in the data set on Shh Light II [7] and in the data set on Shh Light II [8] was inactive. Moreover, in the data set on Shh Light II [6], the Activity entry is “Non-Toxic”. In addition, in the data set listed under Mus musculus, the inhibition result is “inactive”.

In the case of `COC(=O)C1CCCCNN1` (configuration not stated), the inhibition result in data set [3] and in data set [4] was “inactive” in each case.
